# Screening results deposited in PubChem BioAssay by The Scripps Research Institute Molecular Screening Center.
# Rin1-Abl PPI inh – blocks binding of human Rin1 to Abl; TR-FRET Rin1/Abl binding, biochemical; inhibition, % at 7.35 µM; 360,000 tested, 0.4% active; AID 588664; in the data active = inhibition above about 5%, passing the limit was not always enough
# TDP2 inh – TDP2 (human) inhibition, absorbance primary screen; inhibition, % at 12.8 µM; O95551; 370,000 tested, 0.34% active; AID 720702; recombinant TDP2, T5PNP hydrolysis, p-nitrophenol absorbance 415 nm;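 active = inhibition above the mean of all tested compounds plus 3 SD, set per campaign, cut at about 25% in these data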;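 also: 0% = DMSO with enzyme and 100% = buffer with substrate but no TDP2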
#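 Evaluation: % inhibition relative to enzyme-containing and enzyme-free wells. Material: recombinant human TDP2. Benchmarks: enzyme-free and DMSO wells. Timing: enzyme reaction with compound for 2 h at 37 °C. Compound dosing: 12.8 µM only. Measured by: p-Nitrophenol epi absorbance. Reagent: T5PNP substrate at 5 mM, a TopII-DNA adduct mimic. Replication: single well per compound.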
# UHRF1 MBD2 ctr – blocks human UHRF1 binding to methylated DNA | Q96T88 | UHRF1 binding to methylated oligo, TR-FRET | inhibition, % at 4.4 µM | 370,000 tested, 0.75% active | AID 687016; in the data active = inhibition above about 21%;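 also: UHRF1 SRA domain binding a hemimethylated CpG hairpin DNA probe; 0% = median of test compound wells and 100% = reference inhibitor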
# Target sequence (Q96T88 whole entry, looked up, the tested form may be a part): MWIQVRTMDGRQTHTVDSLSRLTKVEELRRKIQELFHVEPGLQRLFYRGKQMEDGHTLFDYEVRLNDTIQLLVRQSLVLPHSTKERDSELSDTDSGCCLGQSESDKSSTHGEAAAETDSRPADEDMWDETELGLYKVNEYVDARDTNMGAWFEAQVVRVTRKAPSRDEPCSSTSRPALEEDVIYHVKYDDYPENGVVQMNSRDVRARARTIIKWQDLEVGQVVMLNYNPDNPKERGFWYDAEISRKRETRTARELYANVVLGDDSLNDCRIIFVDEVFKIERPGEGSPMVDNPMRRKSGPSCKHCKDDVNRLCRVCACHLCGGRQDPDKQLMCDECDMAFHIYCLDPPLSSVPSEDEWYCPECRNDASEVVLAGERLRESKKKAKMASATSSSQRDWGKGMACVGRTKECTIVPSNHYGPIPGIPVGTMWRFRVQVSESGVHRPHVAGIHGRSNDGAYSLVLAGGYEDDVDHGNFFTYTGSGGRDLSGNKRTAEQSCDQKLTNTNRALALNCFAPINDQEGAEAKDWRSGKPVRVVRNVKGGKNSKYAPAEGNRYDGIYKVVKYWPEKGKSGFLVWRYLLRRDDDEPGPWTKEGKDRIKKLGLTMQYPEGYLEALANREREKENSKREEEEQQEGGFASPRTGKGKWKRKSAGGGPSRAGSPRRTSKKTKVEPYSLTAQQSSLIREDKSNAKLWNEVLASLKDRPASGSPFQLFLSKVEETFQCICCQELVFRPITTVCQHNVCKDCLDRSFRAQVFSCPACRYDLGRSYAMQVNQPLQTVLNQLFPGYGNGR
# MBD2 inh – blocks human MBD2 binding to methylated DNA; TR-FRET, MBD2 binding to methylated oligonucleotide; 370,000 tested, 0.31% active; inhibition, % at 4.4 µM; Q9UBB5; in the data active = inhibition above about 13%
# LEDGF integ inh – blocks HIV-1 LEDGF/p75-dependent DNA integration. TR-FRET IN-LEDGF/p75 DNA integration, Eu/Cy5. inhibition, % at 3.7 µM. 370,000 tested, 0.64% active;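 active = inhibition above the screen-wide mean plus 3 SD, cut at about 13% in these data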;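 also: signal is the Cy5 over europium emission ratio at 671 and 618 nm; 0% = plate median of compound wells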
# * = called active by the depositor; x = not tested or not shown. In the library only some 1.9% were active in any assay of this set; here they are far more common.
SMILES,Rin1-Abl PPI inh,TDP2 inh,UHRF1 MBD2 ctr,MBD2 inh,LEDGF integ inh
CCOc1ccccc1NC(=O)NNC(=O)CCn1nc(C)c([N+](=O)[O-])c1C,x,-1,2,0,-2
COC(=O)[C@@]1(Sc2ccc(C)cc2)CC(=O)N[C@@H]1c1ccc(C(F)(F)F)cc1,x,-4,23*,8,-2
Clc1ccc2nc(CN3CCCCC3)cn2c1,3,-14,27*,1,4
CC(=O)Nc1ccc(NC(=O)CSc2nnc(-c3n[nH]c4c3CCC4)n2N)cc1,x,-3,-4,3,0
Oc1ccc(N=Nc2cccc(Cl)c2)cc1C=Nc1ccc(N2CCOCC2)cc1,1,-1,2,3,13
COc1ccc(/C=N/NC(=O)c2ccc(N(C)S(=O)(=O)c3ccccc3)cc2)c(OC)c1,1,1,32*,5,-1
Cc1noc(C)c1C(C)C1=CCCCC1 (configuration not stated),x,7,-1,-11,1
Cc1ccc2nc(-c3ccco3)c(CC3CCCCC3)n2c1,4,x,x,x,x
Cc1ccc2nc(-c3ccc(F)cc3)c(CC3CCCCC3)n2c1,x,-5,21*,13,-2
Oc1ccccc1NCC(O)Cn1ccc2ccccc21 (configuration not stated),1,17,-2,8,0
O=C(CSc1nnc(-c2cccnc2)n1-c1ccc(Cl)cc1)Nc1cccc2ccccc12,x,-1,-1,4,-5
COCCNc1oc(/C=C/c2cccs2)nc1S(=O)(=O)c1ccccc1,-3,4,53*,1,-4
Cc1ccc(S(=O)(=O)Nc2ccc(Nc3nccn4c(-c5cccc(OC(F)(F)F)c5)cnc34)cc2)cc1,-2,-1,90*,1,2
O=C(Nc1nc(-c2ccco2)c(-c2ccco2)s1)c1c(F)cccc1Cl,5,4,15,1,48*
COc1ccc(NC(=O)CN(c2ccccc2C)S(C)(=O)=O)c(OC)c1,0,6,1,-1,-3
CN(C)c1ccc(N=Nc2ccc(C(=O)O)cc2)cc1,-5,10,29*,0,3
CN1CCCCC(NC(=O)c2ccc(C#N)cc2)C1=O (configuration not stated),x,-3,-1,-4,-1
CC1(C)CC(=O)C=C(NC2=CC3OC(c4ccccc4)OCC3OC2=O)C1 (configuration not stated),-1,0,22*,0,-2
COc1ccccc1N1CCN(S(=O)(=O)c2cccs2)CC1,3,-6,39*,-3,-3
CC(=O)Nc1ccc2c(c1)nc(CCN1CCN(C)CC1)n2C,-5,4,1,4,-4
Cc1ccc(NC(=O)CN2C(=O)S/C(=C/c3ccc(-c4cc(C(=O)O)ccc4C)o3)C2=O)cc1C,4,1,33*,8,9
O=C(C1=COCCO1)N(Cc1nnc(-c2ccc(Cl)cc2)o1)C1CC1,-2,-7,1,3,-7
CCN(c1ccccc1)S(=O)(=O)c1ccc(OC)c(OC)c1,1,x,x,x,x
COc1cc(C2C(C#N)=C(N)OC3=C2C(=O)CC(C)(C)C3)c([N+](=O)[O-])cc1OC (configuration not stated),3,0,-7,-7,-1
C/C(C/C(C)=C1/SC(=S)NC1=O)=C1\SC(=S)NC1=O,0,15,45*,18*,20*
SMILES,Rin1-Abl PPI inh,TDP2 inh,UHRF1 MBD2 ctr,MBD2 inh,LEDGF integ inh
Cc1ccc(C)c(S(=O)(=O)Nc2ccc3oc(C)c(C(=O)O)c3c2)c1,1,3,24*,2,9
CO[C@@]1(NC(=O)CSCC#N)C(=O)N2C(C(=O)O)=C(CSc3nnnn3C)CS[C@@H]21,2,11,44*,-4,10
Oc1ccc(/C=N/Nc2cc(N3CCCC3)nc(N3CCCC3)n2)cc1O,5,-4,4,2,33*
Cc1ccc(C(C)C)cc1S(=O)(=O)Nc1ccncc1,1,6,28*,-5,-1
CCCC1CCC2(CC1)CCC2OC(=O)Nc1cc(C)cc(C)c1 (configuration not stated),x,4,-2,-6,2
O=C1NC(Cc2cnc[nH]2)C(=O)N2CCCC12 (configuration not stated),x,9,-1,0,-3
CC(=O)C1C(c2ccc(OC(F)F)cc2)NC(=O)NC1(O)C(F)(F)F (configuration not stated),4,2,-1,-6,4
N#Cc1ccc(C(=O)NCC(c2ccco2)N2CCCC2)cc1 (configuration not stated),-2,1,2,1,2
Cc1nc(Cl)c(C(=O)NCCc2ccccc2)c(C)c1[N+](=O)[O-],3,3,-1,0,-2
Cn1cccc1C(C(=O)NC1CCCCC1)N(C(=O)Cc1cccs1)C1CC1 (configuration not stated),-1,-4,37*,1,-1
C=CC[C@@H]1NN2C(=O)[C@@H](CCCC)[C@@H]3c4ccccc4C=NN3[C@@H]2c2ccccc21,x,1,0,-1,-2
NC(=O)c1nc(N2CCOCC2)nc(N2CCOCC2)n1,-1,1,37*,-2,1
O=C(Cc1ccccc1)N/N=C/c1cc(Br)cc(Cl)c1O,2,-5,58*,1,-6
CC(c1ccco1)N(C(=O)c1ccccc1NS(=O)(=O)c1cc([N+](=O)[O-])ccc1Cl)c1ccccn1 (configuration not stated),0,3,26*,6,4
CCN(CC(=O)NCc1cccs1)C(=O)c1ccc(Cl)c(Cl)c1,-1,0,35*,-2,-4
O=C(CN1CCN(c2ccccn2)CC1)NC1CCCC1,-1,-2,24*,10,1
C=CCCC1(CCC)C(=O)/C(=C(\O)c2ccccc2)C(=O)C(CCC)=C1OC (configuration not stated),x,-4,0,3,0
O=C(CSc1ccc(Cl)cc1)N1CCN(c2ccc(Cl)cc2[N+](=O)[O-])CC1,2,7,22*,0,-1
COc1ccccc1C(=O)NC(=O)COC(=O)c1nccnc1N,1,1,-1,-1,0
COc1ccc(OC)c(CN2C(=O)CN(S(C)(=O)=O)CC2(C)c2nnnn2C2CCCC2)c1 (configuration not stated),x,5,1,1,-1
COCC(=O)N[C@H]1C[C@@H]2O[C@@H](CO)CC[C@@H]2O[C@@H]1CCc1ccc(-c2ccccc2)cc1,x,14,2,2,-5
O=C(N/N=C/c1cc2c(cc1Cl)OCO2)c1cccc(Br)c1,-2,6,39*,2,-1
O=C(CSc1nc(-c2ccccc2Cl)ns1)c1ccc(Cl)cc1,-1,4,32*,3,2
